These results are taken from paper PMC2933382 (Biochemistry, 2010).

SMILES strings stand for the structures. Where two headings read alike, the source gives them in different places.

Data set [1] concerns the target T1, wild type AeSCP-2 (Aedes aegypti, UniProt Q86PR3).
T1 sequence (Q86PR3 1-110): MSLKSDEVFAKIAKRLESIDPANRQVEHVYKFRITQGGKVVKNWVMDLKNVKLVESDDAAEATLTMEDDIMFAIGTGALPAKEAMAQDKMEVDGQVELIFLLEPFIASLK
Description: Ligand competition assay with NBD-cholesterol. It is filed as binding.

The target in a further data set is AeSCP-2 W44A mutant (Aedes aegypti, UniProt Q86PR3, W44A). The data set is described as follows: Ligand competition assay with NBD-cholesterol. It counts as binding.
Data set [2] addresses T2, AeSCP-2 F105W mutant (Aedes aegypti, UniProt Q86PR3, F105W). Description: Ligand competition assay with NBD-cholesterol. It is filed as binding.
Data set [3] deals with T3, AeSCP-2 F32W mutant (Aedes aegypti, UniProt Q86PR3, F32W). Description: Ligand competition assay with NBD-cholesterol. It counts as binding.
Data set [4] concerns the target T4, AeSCP-2 Y30A mutant (Aedes aegypti, UniProt Q86PR3, Y30A). Description: Ligand competition assay with NBD-cholesterol. It is filed as binding.
The target of data set [5] is T5, AeSCP-2 M90L mutant (Aedes aegypti, UniProt Q86PR3, M90L). Description: Ligand competition assay with NBD-cholesterol. It is filed as binding.
Data set [6] has as its target T6, AeSCP-2 W44E mutant (Aedes aegypti, UniProt Q86PR3, W44E). The data set is described as follows: Ligand competition assay with NBD-cholesterol. It is filed as binding.
Data set [7] concerns the target T7, AeSCP-2 (Aedes aegypti, UniProt Q86PR3).
T7 sequence (Q86PR3 1-110): T1 sequence (Q86PR3 1-110)
The data set is described as follows: Initial ligand competition assay. It is filed as binding. The note with it: Fig. 1; NBD-cholesterol 1.25 µM, competitive ligand 0.005 to 5 µM.

Data set [8] deals with T7, AeSCP-2. The note with it: read-out: IC50 (suppression of NBD-cholesterol binding); cited from earlier work.
Data set [9] deals with wild type AeSCP-2 denatured in 6.5 M guanidine hydrochloride. The data set is described as follows: Intrinsic tryptophan fluorescence, denatured protein negative control. It counts as binding, Aedes aegypti. Conditions: Fig. 6B. An outline of the steps:
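Negative control: recombinant AeSCP-2 denatured in 6.5 M guanidine-HCl in 50 mM Tris-HCl, pH 7.4, scanned with and without inhibitor. Excitation at 280 nm; emission read 320–390 nm. Buffer and inhibitor-alone spectra were subtracted to give difference spectra.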

In data set [10] the target is T5, AeSCP-2 M90L mutant. It counts as binding. The note with it: Fig. 6D.
Data set [11] has as its target T8, AeSCP-2 F9W/W44F mutant (Aedes aegypti, UniProt Q86PR3, F9W/W44F). It counts as binding. Conditions: Fig. 6C.
Data set [12] has as its target T1, wild type AeSCP-2. It is filed as binding. The note with it: 50 µM SCPI; wild type AeSCP-2 at 10 µM; Fig. 6A. Summed up:
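Intrinsic Trp (single residue, W44) fluorescence of purified recombinant native AeSCP-2, with and without SCP-2 inhibitor. Run in 100 µL of 50 mM Tris-HCl, pH 8.0, at 25 °C. Excitation at 280 nm; emission scanned 320–390 nm. Difference spectra were made by subtracting buffer and inhibitor-alone spectra.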

Data set [13] concerns the target T2, AeSCP-2 F105W mutant. The data set is described as follows: NBD-cholesterol binding to recombinant AeSCP-2 mutant. Conditions: 0.5 µM NBD-cholesterol, protein 0.01 to 10 µM, mean (standard deviation).
The target of data set [14] is T5, AeSCP-2 M90L mutant. The description is as above.
The target of data set [15] is T3, AeSCP-2 F32W mutant. The data set is described as above. The note with it: 0.5 µM NBD-cholesterol, protein 0.01 to 10 µM, mean (standard deviation).
Data set [16] has as its target T8, AeSCP-2 F9W/W44F mutant. The description is as above.
For data set [17], the target named is T6, AeSCP-2 W44E mutant. The description is as above.
For another data set, the target named is T9, AeSCP-2 wild-type (Aedes aegypti, UniProt Q86PR3).
T9 sequence (Q86PR3 1-110): T1 sequence (Q86PR3 1-110)
The data set is described as follows: NBD-cholesterol binding to recombinant AeSCP-2. The note with it: wt; 0.5 µM NBD-cholesterol, protein 0.01 to 10 µM; mean (standard deviation).

The next data set deals with AeSCP-2 F32A mutant (Aedes aegypti, UniProt Q86PR3, F32A). The data set is described as follows: NBD-cholesterol binding to recombinant AeSCP-2 mutant.
Data set [18] addresses T4, AeSCP-2 Y30A mutant. The data set is described as above.
The target of a further data set is AeSCP-2 F105A mutant (Aedes aegypti, UniProt Q86PR3, F105A). Described as above.
The next data set deals with Aag-2 cells. It counts as cell-based, Aedes aegypti. The note with it: for Incorporation of [3H]cholesterol: Fig. 4; for Incorporation of [3H]palmitic acid: Fig. 5.
In the next data set the target is recombinant AeSCP-2. Conditions: radiolabelled cholesterol; cited from earlier work.
For data set [19] the following is noted: within the lipid bilayer; cited from earlier work.

With `CC[C@H](CC[C@@H](C)[C@H]1CC[C@H]2[C@@H]3CC=C4C[C@@H](O)CC[C@]4(C)[C@H]3CC[C@]12C)C(C)C` [β-sitosterol], the EC50 at wild type AeSCP-2 [1] stood at 142 nM; on AeSCP-2 W44A mutant, 112 nM; at AeSCP-2 F105W mutant [2] it was 83 nM; on AeSCP-2 F32W mutant [3] it was 61 nM; on AeSCP-2 Y30A mutant [4], 96 nM; at AeSCP-2 M90L mutant [5] it was 46 nM. On AeSCP-2 W44E mutant [6], this compound returned an EC50 of 42 nM. At AeSCP-2 [7], the “Competition with NBD-cholesterol for binding to AeSCP-2” value (from here on “Competition with NBD-cholesterol”) was “also competed with NBD-cholesterol for binding to AeSCP-2”.
Regarding `CCCCCCCCCCCCCCCC(=O)O` [palmitic acid], the concentration giving a half-maximal response (EC50) at wild type AeSCP-2 [1] amounted to 348 nM; on AeSCP-2 W44A mutant, 127 nM; on AeSCP-2 F105W mutant [2], 175 nM; at AeSCP-2 F32W mutant [3], 398 nM; on AeSCP-2 Y30A mutant [4], 100 nM; at AeSCP-2 M90L mutant [5], 127 nM. At AeSCP-2 W44E mutant [6], this compound registered a concentration for a half-maximal effect (EC50) of 75 nM. Besides, at AeSCP-2 [7], the “Competition with NBD-cholesterol” value is on record as “also competed with NBD-cholesterol for binding to AeSCP-2”.
Turning to `Br.CC(=O)Nc1ccc(Nc2nc(-c3ccc(Cl)c(Cl)c3)cs2)cc1` [SCPI-1, N-4-{[4-(3,4-dichlorophenyl)-1,3-thiazol-2-yl]amino}phenyl)aetamide hydrobromide], the IC50 at AeSCP-2 [8] is < 400 nM.
On to `COc1cccc(-n2sc3c(c2=S)-c2cc(Cl)ccc2NC3(C)C)c1` [SCPI-2, 8-chloro-2-(3-methoxyphenyl)-4,4-dimethyl-4,5-dihydroisothiazol[5,4-c]quinoline-1(2H)-thione], for which the IC50 on AeSCP-2 [8] was < 400 nM. For the same compound, in data set [9], the “Quenching of tryptophan intrinsic fluorescence, denatured protein” value is “no significant quenching”. Moreover, the “Effect on tryptophan intrinsic fluorescence” value on AeSCP-2 M90L mutant [10] and at AeSCP-2 F9W/W44F mutant [11] was “did not affect” throughout. Besides, the “Effect on tryptophan intrinsic fluorescence signal” value on wild type AeSCP-2 [12] is given as “significant decrease”.
As for `C[C@H](CNc1ccc([N+](=O)[O-])c2nonc12)[C@H]1CC[C@H]2[C@@H]3CC=C4C[C@@H](O)CC[C@]4(C)[C@H]3CC[C@]12C` [NBD-cholesterol, 22-(N-(7-nitrobenz-2-oxa-1,3-diazol-4-yl)amino)-23,24-bisnor-5-cholen-3β-o], the Kd turned out to be 1320 nM on AeSCP-2 F105W mutant [13]; 2750 nM on AeSCP-2 M90L mutant [14] (M90L, 0.5 µM NBD-cholesterol, protein 0.01 to 10 µM, mean (standard deviation)); 4940 nM on AeSCP-2 F32W mutant [15]; 910 nM at AeSCP-2 F9W/W44F mutant [16] (F9W/W44F, 0.5 µM NBD-cholesterol, protein 0.01 to 10 µM, mean (standard deviation)); 4200 nM at AeSCP-2 W44E mutant [17] (W44E, 0.5 µM NBD-cholesterol, protein 0.01 to 10 µM, mean (standard deviation)); 340 nM at AeSCP-2 wild-type. In addition, the Kd was found to be 6360 nM at AeSCP-2 F32A mutant (F32A, 0.5 µM NBD-cholesterol, protein 0.01 to 10 µM, mean (standard deviation)); 250 nM on AeSCP-2 Y30A mutant [18] (Y30A, 0.5 µM NBD-cholesterol, protein 0.01 to 10 µM, mean (standard deviation)); 1150 nM on AeSCP-2 F105A mutant (F105A, 0.5 µM NBD-cholesterol, protein 0.01 to 10 µM, mean (standard deviation)). In addition, the “Fold of Kd change” value at AeSCP-2 M90L mutant [14] (M90L vs. wt) was 8.09; at AeSCP-2 F9W/W44F mutant [16] (F9W/W44F vs. wt), 2.68; on AeSCP-2 W44E mutant [17] (W44E vs. wt), 12.35; at AeSCP-2 F32A mutant (F32A vs. wt), 18.71; at AeSCP-2 Y30A mutant [18] (Y30A vs. wt), 0.73; at AeSCP-2 F105A mutant (F105A vs. wt) it was 3.38.
For `[3H]C1C([3H])[C@@]2(C)C(=CC[C@H]3[C@@H]4CC[C@H]([C@H](C)CCCC(C)C)[C@@]4(C)CC[C@@H]32)C[C@H]1O` (stereo partly shown) [[^3H]cholesterol, [1,2-^3H (N)]-cholesterol], the “Incorporation of [3H]cholesterol” value is “did not increase” with Aag-2 cells (cells over-expressing AeSCP-2 mutants F32A, W44E, M90L, and F105A); “increased significantly” in the data set with Aag-2 cells (cells over-expressing wild type AeSCP-2 vs. empty vector).
Regarding `CC(C)CCC[C@@H](C)[C@H]1CC[C@H]2[C@@H]3CC=C4C[C@@H](O)CC[C@]4(C)[C@H]3CC[C@]12C` [cholesterol], the EC50 stood at 211 nM at wild type AeSCP-2 [1]; 72 nM on AeSCP-2 W44A mutant; 474 nM at AeSCP-2 F105W mutant [2]; 447 nM at AeSCP-2 F32W mutant [3]; 282 nM at AeSCP-2 Y30A mutant [4]. Also, the Kd on recombinant AeSCP-2 was 10 nM. At wild type AeSCP-2 [12], the “Effect on tryptophan intrinsic fluorescence signal” value is recorded as “does not produce a quenching”. In addition, the “flip-flop rate t1/2” value in data set [19] was 1 to 2 min. In addition, the “Competition with NBD-cholesterol” value at AeSCP-2 [7] was “competed with the NBD-cholesterol for binding to AeSCP-2 in a dose-dependent fashion”.
As to `CC(C)CCC[C@@H](C)[C@H]1CC[C@H]2C3=CC=C4C[C@@H](O)CC[C@]4(C)[C@H]3CC[C@]12C` [7-dehydrocholesterol], the “Competition with NBD-cholesterol” value at AeSCP-2 [7] was “did not appear to compete”.
Turning to `[3H]C(CCCCCC)C([3H])CCCCCCCC(=O)O` (stereo not shown) [[^3H]palmitic acid, [9,10-^3H]-palmitic acid], the entries for the “Incorporation of [3H]palmitic acid” value with Aag-2 cells (cells transfected with either empty or AeSCP-2 wild type expression vectors) and in the data set on Aag-2 cells (over-expression of AeSCP-2 mutants) were “no increase” and “did not affect”, respectively.
For `Br.CC(=O)Nc1ccc(Nc2nc(-c3ccc(Cl)c(Cl)c3)cs2)cc1` [SCPI-1], in data set [9], the “Quenching of tryptophan intrinsic fluorescence, denatured protein” value is “no significant quenching”. The “Effect on tryptophan intrinsic fluorescence” value at AeSCP-2 M90L mutant [10] and at AeSCP-2 F9W/W44F mutant [11] was “still quenched” throughout. Also, the “Effect on tryptophan intrinsic fluorescence signal” value at wild type AeSCP-2 [12] was “significant decrease”.

A word on the EC50: it is the concentration giving half of the maximal effect. By IC50 is commonly meant the midpoint of a concentration-inhibition curve. What is called Kd is the equilibrium constant for the complex coming apart.
